The record followed here is ChEMBL document CHEMBL3526048, “In vitro metabolism of rivoglitazone, a novel peroxisome proliferator-activated receptor γ agonist, in rat, monkey, and human liver microsomes and freshly isolated hepatocytes” (Drug Metab Dispos, 2011).

The target in one data set is Cytochrome P450 2C9 (Homo sapiens, UniProt P11712). Kind of data set: Activity of human CYP2C9 expressed in microsomes isolated from baculovirus infected insect cell assessed as enzyme-mediated 5-(4-((6-hydroxy-1-methyl-1H-benzo[d]imidazol-2-yl)methoxy)benzyl)thiazolidine-2,4-dione formation at 20 uM after 2 hrs by radio-HPLC/LC-MS/MS analysis in presence of NADPH-generating system and NADPH-generating system/SAM. The data set is classed as ADME.
Chain of Cytochrome P450 2C9 (P11712 whole entry): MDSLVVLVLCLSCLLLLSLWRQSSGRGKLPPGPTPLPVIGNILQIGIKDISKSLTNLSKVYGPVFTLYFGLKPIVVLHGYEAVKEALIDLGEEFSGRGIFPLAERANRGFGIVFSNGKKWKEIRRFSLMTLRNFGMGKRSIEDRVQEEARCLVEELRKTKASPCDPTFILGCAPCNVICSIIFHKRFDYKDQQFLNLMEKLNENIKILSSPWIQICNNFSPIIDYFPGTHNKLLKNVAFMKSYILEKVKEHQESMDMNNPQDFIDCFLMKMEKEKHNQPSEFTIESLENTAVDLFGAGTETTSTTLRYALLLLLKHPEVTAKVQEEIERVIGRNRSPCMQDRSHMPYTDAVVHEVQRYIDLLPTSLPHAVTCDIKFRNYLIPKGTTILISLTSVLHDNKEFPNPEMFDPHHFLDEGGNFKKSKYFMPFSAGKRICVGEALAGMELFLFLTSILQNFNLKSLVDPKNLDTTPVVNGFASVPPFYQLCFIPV

The target in a further data set is Cytochrome P450 3A4 (Homo sapiens, UniProt P08684). As to the kind of experiment: Activity of human CYP3A4 expressed in microsomes isolated from baculovirus infected insect cell assessed as enzyme-mediated 2-mercapto-3-(4-((6-methoxy-1-methyl-1H-benzo[d]imidazol-2-yl)methoxy)phenyl)propanoic acid formation at 20 uM after 2 hrs by radio-HPLC/LC-MS/MS analysis in presence of NADPH-generating system. The data set is classed as ADME. The method in brief:
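Baculovirus-insect-cell microsomes expressing the human CYP (1 mg/ml protein) were incubated with [14C]rivoglitazone (20 μM) in 50 mM potassium phosphate (pH 7.4) or 100 mM Tris-HCl (pH 7.5) with an NADPH-generating system (2 mM NADP+, 20 mM glucose 6-phosphate, 2 units/ml G6PDH, 10 mM MgCl2) for 2 h at 37°C. Insect-cell control supersomes served as the control. Reactions were stopped with acetonitrile, and the concentrated supernatants were analysed by radio-HPLC, LC-MS and LC-MS/MS.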

Chain of Cytochrome P450 3A4 (P08684 whole entry): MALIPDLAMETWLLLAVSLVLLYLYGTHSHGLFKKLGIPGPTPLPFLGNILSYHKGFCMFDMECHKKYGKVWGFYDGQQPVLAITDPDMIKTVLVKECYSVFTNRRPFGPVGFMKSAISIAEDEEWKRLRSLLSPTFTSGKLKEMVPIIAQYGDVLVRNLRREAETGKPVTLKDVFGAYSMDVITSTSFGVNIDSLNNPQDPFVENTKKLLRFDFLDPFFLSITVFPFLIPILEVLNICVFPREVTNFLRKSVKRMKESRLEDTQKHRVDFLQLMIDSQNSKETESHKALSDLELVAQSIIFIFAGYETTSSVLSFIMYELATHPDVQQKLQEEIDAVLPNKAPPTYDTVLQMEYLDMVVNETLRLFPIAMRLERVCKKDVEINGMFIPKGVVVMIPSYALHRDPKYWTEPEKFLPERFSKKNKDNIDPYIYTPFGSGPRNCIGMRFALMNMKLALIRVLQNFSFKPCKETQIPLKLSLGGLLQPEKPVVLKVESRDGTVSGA

`COc1ccc2nc(COc3ccc(C[14CH]4SC(=O)NC4=O)cc3)n(C)c2c1.Cl` (racemic): the Drug metabolism entry on Cytochrome P450 2C9 and at Cytochrome P450 3A4 was “metabolite_detected” in each case.
